Data from ChEMBL document CHEMBL3098070, “Rational design, synthesis and antitubercular evaluation of novel 2-(trifluoromethyl)phenothiazine-[1,2,3]triazole hybrids” (Bioorg Med Chem Lett, 2014).
Converted amounts (≈) assume the structure as drawn.

How the values were obtained:
[1] = tested on: Mycobacterium tuberculosis; assay: Antimycobacterial activity against Mycobacterium tuberculosis H37Rv ATCC 27294 assessed as parasite growth inhibition after 28 days by agar dilution method; format: functional; conditions: H37Rv ATCC 27294, 672 h
How it was run: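 Agar dilution in Middlebrook 7H11 with OADC; two-fold dilutions 50.0 to 0.4 µg/mL. Inoculum from fresh 7H11 slants, adjusted to 1 mg/mL wet weight in 0.05% Tween 80 saline, diluted 10-2 to 107 cfu/mL; 5 µL spotted per tube. Incubated 37 °C, read at 28 days. MIC = lowest concentration giving complete growth inhibition; triplicates.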

[2] = Selectivity index, ratio of cytotoxicity for HEK293T cells to MIC for Mycobacterium tuberculosis H37Rv; format: toxicity, cell-based, HEK-293T; conditions: human, read-out: Selectivity Index
[3] = Cytotoxicity against HEK293T cells at 50 ug/ml after 72 hrs by MTT assay; format: cell-based, HEK-293T; conditions: human, read-out: INH
How it was run: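 HEK-293T human embryonic kidney cells exposed to compound at 50 µg/mL for 72 h; viability by cellular MTT conversion to formazan (non-radioactive cell proliferation kit); reported as percentage inhibition of cells.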

Structure (SMILES)	MIC [1]	selectivity ratio [2]	cytotoxicity at 72 h, 50 ug/ml [3]
O=C(Cn1cc(-c2ccsc2)nn1)N1c2ccccc2Sc2ccc(C(F)(F)F)cc21	25 mg/L (≈ 54.5 µM)	–	–
CCCCCCc1cn(CC(=O)N2c3ccccc3Sc3ccc(C(F)(F)F)cc32)nn1	6.25 mg/L (≈ 13.6 µM)	> 10	25.6%
O=C(Cn1cc(CCCO)nn1)N1c2ccccc2Sc2ccc(C(F)(F)F)cc21	12.5 mg/L (≈ 28.8 µM)	–	–
O=C(Cn1cc(CCc2ccccc2)nn1)N1c2ccccc2Sc2ccc(C(F)(F)F)cc21	25 mg/L (≈ 52 µM)	–	–
O=C(Cn1cc(C2(O)CCCC2)nn1)N1c2ccccc2Sc2ccc(C(F)(F)F)cc21	12.5 mg/L (≈ 27.1 µM)	–	–
O=C(Cn1cc(C2(O)CCCCC2)nn1)N1c2ccccc2Sc2ccc(C(F)(F)F)cc21	25 mg/L (≈ 52.7 µM)	–	–
O=C(Cn1cc(-c2ccccc2)nn1)N1c2ccccc2Sc2ccc(C(F)(F)F)cc21	12.5 mg/L (≈ 27.6 µM)	–	–
Cc1cccc(-c2cn(CC(=O)N3c4ccccc4Sc4ccc(C(F)(F)F)cc43)nn2)c1	25 mg/L (≈ 53.6 µM)	–	–
Cc1ccc(-c2cn(CC(=O)N3c4ccccc4Sc4ccc(C(F)(F)F)cc43)nn2)cc1	25 mg/L (≈ 53.6 µM)	–	–
CC(C)(C)c1ccc(-c2cn(CC(=O)N3c4ccccc4Sc4ccc(C(F)(F)F)cc43)nn2)cc1	25 mg/L (≈ 49.2 µM)	–	–
COc1cccc(-c2cn(CC(=O)N3c4ccccc4Sc4ccc(C(F)(F)F)cc43)nn2)c1	6.25 mg/L (≈ 13 µM)	> 10	34.6%
COc1ccc(-c2cn(CC(=O)N3c4ccccc4Sc4ccc(C(F)(F)F)cc43)nn2)c(C)c1	12.5 mg/L (≈ 25.2 µM)	–	–
O=C(Cn1cc(-c2ccc([N+](=O)[O-])cc2)nn1)N1c2ccccc2Sc2ccc(C(F)(F)F)cc21	25 mg/L (≈ 50.3 µM)	–	–
O=C(Cn1cc(-c2ccc(F)cc2F)nn1)N1c2ccccc2Sc2ccc(C(F)(F)F)cc21	6.25 mg/L (≈ 12.8 µM)	> 10	30.6%
O=C(Cn1cc(-c2ccc(Cl)c(Cl)c2)nn1)N1c2ccccc2Sc2ccc(C(F)(F)F)cc21	≤ 25 mg/L	–	–
CCCCCc1ccc(-c2cn(CC(=O)N3c4ccccc4Sc4ccc(C(F)(F)F)cc43)nn2)cc1	≤ 25 mg/L	–	–
O=C(Cn1cc(-c2ccc(-c3ccccc3)cc2)nn1)N1c2ccccc2Sc2ccc(C(F)(F)F)cc21	25 mg/L (≈ 47.3 µM)	–	–
CC(=O)c1ccc(C)cc1OCc1cn(CC(=O)N2c3ccccc3Sc3ccc(C(F)(F)F)cc32)nn1	25 mg/L (≈ 46.4 µM)	–	–
COc1ccc2cc(-c3cn(CC(=O)N4c5ccccc5Sc5ccc(C(F)(F)F)cc54)nn3)ccc2c1	25 mg/L (≈ 46.9 µM)	–	–
O=C(Cn1cc(-c2cc3ccccc3c3ccccc23)nn1)N1c2ccccc2Sc2ccc(C(F)(F)F)cc21	12.5 mg/L (≈ 22.6 µM)	–	–
CCCCc1cn(CC(=O)N2c3ccccc3Sc3ccc(C(F)(F)F)cc32)nn1	25 mg/L (≈ 57.8 µM)	–	–
CCCCCc1cn(CC(=O)N2c3ccccc3Sc3ccc(C(F)(F)F)cc32)nn1	12.5 mg/L (≈ 28 µM)	–	–
CC[C@@H](CO)NCCN[C@@H](CC)CO [ETHAMBUTOL]	3.13 mg/L (≈ 15.3 µM)	–	–
NNC(=O)c1ccncc1 [ISONIAZID]	0.1 mg/L (≈ 0.729 µM)	–	–
NC(=O)c1cnccn1 [PYRAZINAMIDE]	50 mg/L (≈ 406 µM)	–	–
